ChEMBL document CHEMBL4270510, “Indolyl-isoxazolidines attenuate LPS-stimulated pro-inflammatory cytokines and increase survival in a mouse model of sepsis: Identification of potent lead” (Eur J Med Chem, 2018)
Calls of active or inactive are those of the source. No cut-off for these calls is given here.

Experiments:
THP-1 [1] = experiment: Antiinflammatory activity against PMA-treated human THP1 cells assessed as inhibition of LPS-induced IL-6 production at 5 uM after 24 hrs by ELISA relative to total protein level (reference value: 6.06 +/- 0.55); assay type: functional
THP-1 [2] = experiment: Antiinflammatory activity against PMA-treated human THP1 cells assessed as inhibition of LPS-induced IL-6 production at 5 uM after 24 hrs by ELISA relative to control; assay type: functional
THP-1 [3] = experiment: Inhibition of LPS-induced TNFalpha production in PMA-treated human THP1 cells at 5 uM after 24 hrs by ELISA relative to total protein level (reference value: 6.04 +/- 0.54); assay type: cell-based; settings: thp-1, 24 h
THP-1 [4] = experiment: Cytotoxicity against human THP1 cells assessed as decrease in cell growth after 24 hrs by MTT assay; assay type: cell-based; settings: THP-1, 24 h
Procedure, shortened: (§1)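 THP-1 cells in 96-well plates treated with a range of compound concentrations for 24 or 48 h. MTT (2.5 mg/mL) added for 4 h at 37 °C, formazan dissolved in DMSO, absorbance read at 540 nm. Growth taken as treated versus untreated absorbance.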

THP-1 [5] = experiment: Cytotoxicity against human THP1 cells assessed as decrease in cell growth after 48 hrs by MTT assay; assay type: cell-based; settings: THP-1, 48 h; procedure, shortened: as §1
Mus musculus [6] = experiment: Antiinflammatory activity against Swiss albino mouse assessed as inhibition of LPS-induced IL-6 production in serum administered ip by ELISA; assay type: functional, organism-based
Procedure, shortened: (§2)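 Swiss albino mice given compound at 5, 10 or 20 mg/kg, then challenged with LPS 1 mg/kg; vehicle and LPS-alone groups included. Cardiac-puncture blood taken with heparin and spun to plasma, stored -20°C. TNF-α and IL-6 measured by ELISA in pg/mL. Dose-response done in triplicate, fitted by quadratic/cubic regression to derive IC50 in mg/kg.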

Mus musculus [7] = experiment: Antiinflammatory activity against Swiss albino mouse assessed as inhibition of LPS-induced TNFalpha production in serum at 20 mg/kg, ip by ELISA relative to control; assay type: functional; procedure, shortened: as §2
Mus musculus [8] = experiment: Antiinflammatory activity against Swiss albino mouse assessed as inhibition of LPS-induced IL-6 production in serum at 20 mg/kg, ip by ELISA relative to control; assay type: functional; procedure, shortened: as §2
Mus musculus [9] = experiment: Antiinflammatory activity against Swiss albino mouse assessed as inhibition of LPS-induced TNFalpha production in serum at 10 mg/kg, ip by ELISA relative to control; assay type: functional; procedure, shortened: as §2
Mus musculus [10] = experiment: Antiinflammatory activity against Swiss albino mouse assessed as inhibition of LPS-induced IL-6 production in serum at 10 mg/kg, ip by ELISA relative to control; assay type: functional; procedure, shortened: as §2
Mus musculus [11] = experiment: Antiinflammatory activity against Swiss albino mouse assessed as inhibition of LPS-induced TNFalpha production in serum administered ip by ELISA; assay type: functional, organism-based; procedure, shortened: as §2
Mus musculus [12] = experiment: Antiinflammatory activity in carrageenan-induced Swiss albino mouse assessed as inhibition of paw edema at 12.5 mg/kg, ip administered 0.5 hrs prior to carrageenan challenge measured at 1 to 6 hrs post challenge; assay type: functional, organism-based
Procedure, shortened: (§3)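 Mice given vehicle (0.1% CMC), indomethacin 10 mg/kg p.o., or test compound 30 min before injection of 50 μL 1% w/v carrageenan into right hind paw. Paw edema measured by vernier caliper at 5, 15, 30 min and 1, 2, 3, 4, 6 h. Mean ± SEM.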

Homo sapiens = species on record: Homo sapiens; experiment: Inhibition of NF-KappaB pathway in human THP1 cell lysates assessed as decrease in LPS-induced iNOS expression level after 24 hrs by Western blot analysis
Procedure, shortened: (§4)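 PMA-differentiated THP-1 cells co-treated with LPS and a range of compound concentrations for 24 h, lysed in RIPA buffer. COX-2 and iNOS expression assessed by western blot, with β-actin as internal control.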

Mus musculus [13] = experiment: Antiinflammatory activity in carrageenan-induced Swiss albino mouse assessed as inhibition of paw edema at 12.5 mg/kg, ip administered 0.5 hrs prior to carrageenan challenge measured at 6 hrs post challenge; assay type: functional; procedure, shortened: as §3
Mus musculus [14] = experiment: Analgesic activity in Swiss albino mouse assessed as inhibition of acetic acid induced writhing at 12.5 mg/kg, ip pretreated with opioid receptor antagonist naloxone for 30 mins followed by acetic acid challenge and measured after 30 mins; assay type: functional, organism-based
Mus musculus [15] = experiment: Acute toxicity in Swiss albino mouse assessed as effect on gross behavioral abnormality at 50 to 2000 mg/kg, ip administered continuously for first 4 hrs and periodically for 24 hrs measured after 14 days; assay type: organism-based; settings: in vivo
Procedure, shortened: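 Swiss albino mice, 3 per group: vehicle control, or 50, 300 or 2000 mg kg⁻¹ given after 4 h fasting under OECD acute toxicity guideline; watched continuously for first 4 h then periodically to 24 h for gross behavioural abnormality.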

THP-1 [16] = experiment: Antiinflammatory activity against human THP1 cells assessed as inhibition of LPS-induced COX-2 expression level after 24 hrs by Western blot analysis; assay type: functional, cell-based; procedure, shortened: as §4
Mus musculus [17] = experiment: Analgesic activity in Swiss albino mouse assessed as inhibition of acetic acid induced writhing at 12.5 mg/kg, ip pretreated with misoprostol for 30 mins followed by acetic acid challenge and measured after 30 mins; assay type: functional, organism-based
Mus musculus [18] = experiment: Acute toxicity in Swiss albino mouse assessed as effect on myocardium at 2000 mg/kg, ip administered continuously for first 4 hrs and periodically for 24 hrs measured after 14 days by hematoxylin and eosin staining based assay; assay type: organism-based; settings: in vivo
Procedure, shortened: (§5)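 OECD acute toxicity design, Swiss albino mice fasted 4 h, 3 per group, vehicle vs 2000 mg kg⁻¹; after 14 days one animal each from control and top-dose groups sacrificed; heart, liver and kidney sections H and E stained and compared with control.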

Mus musculus [19] = experiment: (§6) Antinociceptive activity in Swiss albino mouse assessed as inhibition of acetic acid-induced writhing by measuring reduction in number of abnormal muscle constrictions at 12.5 mg/kg, ip treated 30 mins prior to test followed by acetic acid challenge measured for 30 mins post acetic acid challenge relative to control; assay type: functional
Procedure, shortened: (§7)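 Mice dosed i.p. with vehicle (0.1% carboxymethyl cellulose), test compound 12.5 mg/kg or indomethacin 10 mg/kg, 30 min before acetic acid (0.6% v/v, 10 ml/kg, i.p.). Writhes counted per mouse over 30 min after acetic acid. Mean ± SEM; ANOVA with Tukey test.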

Mus musculus [20] = experiment: Antiseptic activity in Swiss albino mouse model of LPS-induced sepsis assessed as increase in mouse survival rate at 12.5 mg/kg, iv measured for 10 days at 1 day interval
Mus musculus [21] = experiment: Acute toxicity in Swiss albino mouse assessed as effect on liver at 2000 mg/kg, ip administered continuously for first 4 hrs and periodically for 24 hrs measured after 14 days by hematoxylin and eosin staining based assay; assay type: organism-based; settings: in vivo, 336 h; procedure, shortened: as §5
Mus musculus [22] = experiment: Acute toxicity in Swiss albino mouse assessed as effect on kidney at 2000 mg/kg, ip administered continuously for first 4 hrs and periodically for 24 hrs measured after 14 days by hematoxylin and eosin staining based assay; assay type: organism-based; settings: in vivo; procedure, shortened: as §5
Mus musculus [23] = experiment: as §6, with “10” for “12.5”; assay type: functional; procedure, shortened: as §7
Mus musculus [24] = experiment: Antiinflammatory activity in carrageenan-induced Swiss albino mouse assessed as inhibition of paw edema at 10 mg/kg, po administered 0.5 hrs prior to carrageenan challenge measured 6 hrs post challenge; assay type: functional; procedure, shortened: as §3

fold change (FC) (THP-1 [3]) | Compound | fold change (FC) (THP-1 [1]) | fold change (FC) (THP-1 [2]) | other results
4.37 | CCOC(=O)[C@H]1CON(c2ccccc2)[C@H]1c1c[nH]c2ccccc12 (racemic) | 1.15 | 4 - 5 | 
2.42 | CCN1C(=O)[C@H]2[C@H](ON(c3ccccc3)[C@@H]2c2c[nH]c3ccccc23)C1=O (racemic) | 3.09 |  | 
3.92 | c1ccc(N2O[C@H](c3ccncc3)C[C@@H]2c2c[nH]c3ccccc23)cc1 (racemic) | 2.77 | 4 - 5 | 
3.98 | CCCCOC(=O)[C@@H]1C[C@H](c2c[nH]c3ccccc23)N(c2ccccc2)O1 (racemic) | 2.06 |  | 
2.59 | CCCCOC(=O)[C@H]1CON(c2ccccc2)[C@H]1c1c[nH]c2ccccc12 (racemic) | 3.03 |  | 
7.77 | CCOC(=O)[C@@H]1C[C@H](c2c[nH]c3ccccc23)N(c2ccccc2)O1 (racemic) | 3.2 |  | 
2.74 | C[C@@]1(c2ccccc2)C[C@H](c2c[nH]c3ccccc23)N(c2ccccc2)O1 (racemic) | 1.13 | 4 - 5 | IC50 (THP-1 [4]): > 100 µM; IC50 (THP-1 [5]): 74 µM
3 | COC(=O)[C@H]1CON(c2ccccc2)[C@H]1c1c[nH]c2ccccc12 (racemic) | 1.67 | 4 - 5 | 
4.58 | Cc1ccc([C@@H]2C[C@H](c3c[nH]c4ccccc34)N(c3ccccc3)O2)cc1 (racemic) | 1.12 | 4 - 5 | 
2.21 | O=C1[C@H]2[C@H](ON(c3ccccc3)[C@@H]2c2c[nH]c3ccccc23)C(=O)N1c1ccccc1 (racemic) | 1.43 | 4 - 5 | IC50 (Mus musculus [6]): 7.4 mg/kg; inhibition in vivo at 20 mg/kg (Mus musculus [7]): 62.1%; IC50 (THP-1 [4]): > 100 µM; inhibition in vivo at 20 mg/kg (Mus musculus [8]): 65.5%; inhibition in vivo at 10 mg/kg (Mus musculus [9]): 52.9%; inhibition in vivo at 10 mg/kg (Mus musculus [10]): 60.5%; IC50 (THP-1 [5]): 78 µM; IC50 (Mus musculus [11]): 8.7 mg/kg
7.27 | COC(=O)[C@@H]1C[C@H](c2c[nH]c3ccccc23)N(c2ccccc2)O1 (racemic) | 4.08 |  | 
3.98 | CCOC(=O)[C@@H]1[C@@H](C)ON(c2ccccc2)[C@H]1c1c[nH]c2ccccc12 (racemic) | 3.01 |  | 
4.28 | O=C1NC(=O)[C@H]2ON(c3ccccc3)[C@H](c3c[nH]c4ccccc34)[C@@H]12 (racemic) | 1.65 | 4 - 5 | 
14.93 | c1ccc([C@@H]2C[C@H](c3c[nH]c4ccccc34)N(c3ccccc3)O2)cc1 (racemic) | 5.4 |  | 
 | COc1ccc2c(c1)c(CC(=O)O)c(C)n2C(=O)c1ccc(Cl)cc1 [INDOMETHACIN] |  |  | inhibition in vivo at 10 mg/kg (Mus musculus [23]): 58.1%; inhibition in vivo at 10 mg/kg (Mus musculus [24]): 34.5%

Compound | fold change (FC) (THP-1 [3]) | fold change (FC) (THP-1 [1]) | fold change (FC) (THP-1 [2]) | other results
O=C1[C@H]2[C@H](ON(c3ccccc3)[C@@H]2c2c[nH]c3ccccc23)C(=O)N1Cc1ccccc1 (racemic) | 2.37 | 1.34 | 4 - 5 | IC50 (Mus musculus [6]): 3.5 mg/kg; inhibition in vivo at 20 mg/kg (Mus musculus [7]): 86.1%; inhibition (Mus musculus [12]): Active; inhibition (Homo sapiens): Dose-dependent effect; inhibition in vivo at 12.5 mg/kg (Mus musculus [13]): 36.9%; IC50 (THP-1 [4]): > 100 µM; inhibition (Mus musculus [14]): Active; Activity (Mus musculus [15]): Non-Toxic; inhibition (THP-1 [16]): Dose-dependent effect; inhibition in vivo at 20 mg/kg (Mus musculus [8]): 89.9%; inhibition (Mus musculus [17]): inactive; Activity (Mus musculus [18]): Non-Toxic; inhibition in vivo at 10 mg/kg (Mus musculus [9]): 53.8%; inhibition in vivo at 12.5 mg/kg (Mus musculus [19]): 80.7%; Activity (Mus musculus [20]): Active; inhibition in vivo at 10 mg/kg (Mus musculus [10]): 73.7%; IC50 (THP-1 [5]): 87 µM; IC50 (Mus musculus [11]): 9.4 mg/kg; Activity (Mus musculus [21]): Non-Toxic; Activity (Mus musculus [22]): Non-Toxic
